# Data published in ChEMBL document CHEMBL3739379, “Anti-Candida activity and cytotoxicity of a large library of new N-substituted-1,3-thiazolidin-4-one derivatives” (Eur J Med Chem, 2016).
# Columns and labels:
# Format in all cases: functional
# Candida albicans = test: Antifungal activity against Candida albicans clinical isolate after 24 hrs by sabouraud dextrose broth based microdilution method
# In short: (§1)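 Clinical isolates identified by conventional methods and subcultured for purity. Broth microdilution per NCCLS in Sabouraud dextrose broth; compounds dissolved in DMSO and serially diluted; inoculum 10^3/mL. Controls: fungi without compound, medium only. Incubated 24 h at 37 °C. MIC is the lowest concentration with complete growth inhibition by unaided eye. Values are geometric means over isolates per species.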
# Candida parapsilosis = test: Antifungal activity against Candida parapsilosis clinical isolate after 24 hrs by sabouraud dextrose broth based microdilution method; settings: Lodderomyces parapsilosis; in short: as §1
# Pichia kudriavzevii = test: Antifungal activity against Candida krusei clinical isolate after 24 hrs by sabouraud dextrose broth based microdilution method; in short: as §1
# Klebsiella oxytoca = test: Antibacterial activity against Klebsiella oxytoca after 18 to 22 hrs by broth microdilution method
# In short: (§2)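 Broth microdilution per NCCLS in Mueller-Hinton II broth; isolates subcultured for purity. Compounds dissolved in DMSO, serial dilutions 256 to 0.5 µg/mL; inoculum 10^5/mL. Controls: organism without compound, medium only. Incubation 18 to 22 h at 35 °C. MIC is the lowest concentration giving complete growth inhibition, read by unaided eye.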
# Candida tropicalis = test: Antifungal activity against Candida tropicalis clinical isolate after 24 hrs by sabouraud dextrose broth based microdilution method; in short: as §1
# Staphylococcus aureus = test: Antibacterial activity against Staphylococcus aureus after 18 to 22 hrs by broth microdilution method; in short: as §2
# Staphylococcus warneri = test: Antibacterial activity against Staphylococcus warneri after 18 to 22 hrs by broth microdilution method; in short: as §2
# [Candida] sake = Antifungal activity against Candida sake clinical isolate after 24 hrs by sabouraud dextrose broth based microdilution method; settings: Fermentozyma sake; in short: as §1
# [1] = tested on: Staphylococcus haemolyticus; test: Antibacterial activity against Staphylococcus haemolyticus after 18 to 22 hrs by broth microdilution method; in short: as §2
# Enterococcus faecalis = test: Antibacterial activity against […] faecalis after 18 to 22 hrs by broth microdilution method; in short: as §2
# Nakaseomyces glabratus = test: Antifungal activity against Candida glabrata clinical isolate after 24 hrs by sabouraud dextrose broth based microdilution method; in short: as §1
# Enterobacter sp. = test: Antibacterial activity against Enterobacter sp. after 18 to 22 hrs by broth microdilution method; in short: as §2
# Escherichia coli = test: Antibacterial activity against Escherichia coli at after 18 to 22 hrs by broth microdilution method; in short: as §2
# Proteus mirabilis = test: Antibacterial activity against Proteus mirabilis after 18 to 22 hrs by broth microdilution method; in short: as §2
SMILES,MIC (Candida albicans) [µg/mL],MIC (Candida parapsilosis) [µg/mL],MIC (Pichia kudriavzevii) [µg/mL],MIC (Klebsiella oxytoca) [µg/mL],MIC (Candida tropicalis) [µg/mL],MIC (Staphylococcus aureus) [µg/mL],MIC (Staphylococcus warneri) [µg/mL],MIC ([Candida] sake) [µg/mL],MIC [1] [µg/mL],MIC (Enterococcus faecalis) [µg/mL],MIC (Nakaseomyces glabratus) [µg/mL],MIC (Enterobacter sp.) [µg/mL],MIC (Escherichia coli) [µg/mL],MIC (Proteus mirabilis) [µg/mL]
CCCCCC/C(C)=N/N=C1\SCC(=O)N1Cc1cccc2ccccc12,2,16,8,> 256,8,> 256,> 256,16,> 256,> 256,2,> 256,> 256,> 256
O=C1CS/C(=N\N=C\c2ccco2)N1Cc1ccc([N+](=O)[O-])cc1,4,16,16,> 256,2,> 256,> 256,2,> 256,> 256,8,> 256,> 256,> 256
C/C(=N\N=C1/SCC(=O)N1Cc1ccc([N+](=O)[O-])cc1)c1ccccn1,4,4,32,> 256,4,> 256,> 256,4,> 256,> 256,32,> 256,> 256,> 256
O=C1c2ccccc2C(=O)N1CN1C(=O)CS/C1=N\N=C1CCCC1,2,64,16,> 256,8,> 256,> 256,256,> 256,> 256,16,> 256,> 256,> 256
O=C1CS/C(=N\N=C2CCCC2)N1Cc1cccc2ccccc12,2,128,16,> 256,8,> 256,> 256,256,> 256,> 256,16,> 256,> 256,> 256
OC(Cn1cncn1)(Cn1cncn1)c1ccc(F)cc1F [FLUCONAZOLE],2,2,2,,2,,,2,,,2,,,
CC(C)(O/N=C(\C(=O)N[C@@H]1C(=O)N2C(C(=O)[O-])=C(C[n+]3ccccc3)CS[C@H]12)c1csc(N)n1)C(=O)O [CEFTAZIDIME],,,,8,,2,4,,4,4,,8,4,8
Clc1ccc(C(Cn2ccnc2)OCc2ccsc2Cl)c(Cl)c1 (centres undefined) [TIOCONAZOLE],8,8,8,,8,,,4,,,4,,,
CC(=O)N1CCN(c2ccc(OCC3COC(Cn4ccnc4)(c4ccc(Cl)cc4Cl)O3)cc2)CC1 (centres undefined) [KETOCONAZOLE],2,2,4,,2,,,4,,,2,,,
C[C@@H]1[C@H](O)[C@@H](C)/C=C/C=C/C=C/C=C/C=C/C=C/C=C/[C@H](O[C@@H]2O[C@H](C)[C@@H](O)[C@H](N)[C@@H]2O)C[C@@H]2O[C@](O)(C[C@@H](O)C[C@@H](O)[C@H](O)CC[C@@H](O)C[C@@H](O)CC(=O)O[C@H]1C)C[C@H](O)[C@H]2C(=O)O [AMPHOTERICIN B],4,2,4,,2,,,2,,,4,,,
Clc1ccccc1C(c1ccccc1)(c1ccccc1)n1ccnc1 [CLOTRIMAZOLE],2,2,2,,2,,,2,,,2,,,
Clc1ccc(COC(Cn2ccnc2)c2ccc(Cl)cc2Cl)c(Cl)c1 (centres undefined) [MICONAZOLE],2,4,4,,2,,,2,,,4,,,
